PLC-gamma1 inh – PLC-gamma1 enzyme inhibitors, primary screen, biochemical, fluorescence, purified enzyme; fluorogenic substrate; 1-phosphatidylinositol 4,5-bisphosphate phosphodiesterase gamma-1 (Homo sapiens), P19174; 370,000 tested, 0.84% active; inhibition, % at 12.2 µM; AID 720700, 2013; in the data active = inhibition above about 9.5%
VIM-2 inh – VIM-2 metallo-beta-lactamase inhibitors, primary screen, biochemical, epi-absorbance readout, Pseudomonas aeruginosa enzyme; purified VIM-2, nitrocefin hydrolysis, epi-absorbance fluorescence; inhibition, % at 5.6 µM; 290,000 tested, 0.89% active;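 active = inhibition above the mean of all tested compounds plus 3 SD, cutoff set per screening run, cut at about 7.5% in these data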;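 also: red hydrolysis product quenches plate fluorescence so inhibitors raise well fluorescence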
PvdQ inh – P. aeruginosa PvdQ acylase inhibitors, primary screen, biochemical, fluorescence, plate reader and imaging, single point | PvdQ acylase [Pseudomonas aeruginosa LESB58] | purified PvdQ acylase | inhibition, % at 10 µM | 340,000 tested, 0.063% active | AID 488965, 2010; in the data active = inhibition above about 30%, passing the limit was not always enough
IMP-1 inh-1 – IMP-1 metallo-beta-lactamase inhibitors, primary screen, biochemical, epi-absorbance readout, Pseudomonas aeruginosa enzyme. AID 1556, 2009. purified IMP-1, nitrocefin hydrolysis, epi-absorbance fluorescence. metallo-beta-lactamase IMP-1 (Pseudomonas aeruginosa). inhibition, % at 5.6 µM. 290,000 tested, 0.45% active;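 active = inhibition above the mean plus 3 SD of all compounds in the same screening run, cut at about 4.5% in these data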
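assay system = purified recombinant IMP-1 metallo-beta-lactamase enzyme | schedule = 15 min preincubation plus 25 min reaction at 25 °C | signal = Epi-absorbance fluorescence, 480 nm excitation, 530 nm emission | read-out basis = percent inhibition from optical density relative to buffer-blank wells | controls = IMP-1 with DMSO as 0%, enzyme-free DMSO as 100%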
PLCb3 inh – human PLC-beta3 inhibitors, primary screen, biochemical, fluorescence; inhibition, % at 12.2 µM; Purified PLC-beta3, fluorogenic substrate; 370,000 tested, 0.18% active; AID 720704, 2013; in the data active = inhibition above about 11%
Target sequence (Q01970 whole entry, looked up): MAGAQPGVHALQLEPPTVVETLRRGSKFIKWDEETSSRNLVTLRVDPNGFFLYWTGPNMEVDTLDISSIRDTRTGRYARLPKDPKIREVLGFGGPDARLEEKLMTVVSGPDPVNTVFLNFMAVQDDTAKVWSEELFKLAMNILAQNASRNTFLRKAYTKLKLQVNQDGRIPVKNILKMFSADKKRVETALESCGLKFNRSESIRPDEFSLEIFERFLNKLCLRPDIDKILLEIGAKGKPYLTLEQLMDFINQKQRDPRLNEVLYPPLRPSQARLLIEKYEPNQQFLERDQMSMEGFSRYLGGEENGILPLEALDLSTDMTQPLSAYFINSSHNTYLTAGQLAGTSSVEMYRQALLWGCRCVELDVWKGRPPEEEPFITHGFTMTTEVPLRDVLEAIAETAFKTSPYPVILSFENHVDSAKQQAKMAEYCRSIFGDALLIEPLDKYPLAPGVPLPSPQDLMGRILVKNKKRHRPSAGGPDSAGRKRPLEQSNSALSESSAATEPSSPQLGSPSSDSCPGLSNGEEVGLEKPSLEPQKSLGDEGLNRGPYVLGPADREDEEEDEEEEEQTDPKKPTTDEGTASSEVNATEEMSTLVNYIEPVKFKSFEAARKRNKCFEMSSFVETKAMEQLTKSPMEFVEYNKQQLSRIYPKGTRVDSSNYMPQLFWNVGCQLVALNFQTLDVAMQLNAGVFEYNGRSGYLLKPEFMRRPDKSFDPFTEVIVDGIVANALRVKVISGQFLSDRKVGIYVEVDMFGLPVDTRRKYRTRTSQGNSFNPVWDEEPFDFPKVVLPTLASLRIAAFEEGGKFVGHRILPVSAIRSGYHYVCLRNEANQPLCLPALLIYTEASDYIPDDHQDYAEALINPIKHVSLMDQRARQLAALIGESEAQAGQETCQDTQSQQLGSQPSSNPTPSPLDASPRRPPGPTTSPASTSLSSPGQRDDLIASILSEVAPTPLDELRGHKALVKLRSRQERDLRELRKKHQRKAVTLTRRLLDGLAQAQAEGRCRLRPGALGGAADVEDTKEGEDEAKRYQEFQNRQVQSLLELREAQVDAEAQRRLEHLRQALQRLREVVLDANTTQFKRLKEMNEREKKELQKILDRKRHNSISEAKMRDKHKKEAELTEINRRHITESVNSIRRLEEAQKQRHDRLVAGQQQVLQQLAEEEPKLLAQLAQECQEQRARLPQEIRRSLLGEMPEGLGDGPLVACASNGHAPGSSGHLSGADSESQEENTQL
IMP-1 inh-2 – IMP-1 metallo-beta-lactamase inhibitors, confirmation, selectivity assay for selective VIM-2 inhibitor project, biochemical, epi-absorbance readout, triplicate; shares compounds with VIM-2 inh; purified IMP-1, nitrocefin hydrolysis, epi-absorbance fluorescence; inhibition, % at 5.6 µM; 1,300 tested, under 10 active; call rule not given here
VIM-2 FRET inh – VIM-2 inhibitors in FRET format, confirmation, artefact control for selective VIM-2 inhibitor project, biochemical, epi-absorbance artifact exclusion | shares compounds with VIM-2 inh | purified VIM-2, CCF2 FRET substrate hydrolysis | inhibition, % at 5.6 µM | 1,300 tested, 23% active | AID 1857, 2009;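 active = inhibition above the mean of all tested compounds plus 3 SD, cut at about 19% in these data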
TEM-1 inh – TEM-1 serine beta-lactamase inhibitors, counter-screen for VIM-2 inhibitor project, biochemical, epi-absorbance, HTS; shares compounds with VIM-2 inh; Purified TEM-1, nitrocefin hydrolysis, epi-absorbance fluorescence; inhibition, % at 5.6 µM; 1,300 tested, 3% active;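 active = inhibition above that campaign's mean inhibition plus 3 SD, cut at about 0.46% in these data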
VIM-2 inh conf – VIM-2 metallo-beta-lactamase inhibitors, confirmation, biochemical, epi-absorbance, hits shared with IMP-1 screen; shares compounds with VIM-2 inh; AID 2187, 2009; purified VIM-2, nitrocefin hydrolysis; 1,300 tested, 96% active; inhibition, % at 5.6 µM;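 active = inhibition of the VIM-2 beta-lactamase enzyme above about 11% from the earlier first-round screen, limit read from the data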
Each line names hits and unclear results; the compound was inactive in the other large screens (follow-up assays come after a bar, where shown). An excerpt weighted towards active compounds, which were near 2% of everything screened.

Clc1ccccc1-c1nn2c(-c3ccncc3)nnc2s1	VIM-2 inh 22 (no result: PLC-gamma1 inh, PLCb3 inh) | IMP-1 inh-2 inactive | VIM-2 FRET inh inactive | TEM-1 inh inactive | VIM-2 inh conf 55
CCCCN(CC)CCCNC(=O)C1CCN(c2ncnc3c2sc2cccc(F)c23)CC1	VIM-2 inh 30 | IMP-1 inh-2 inactive | VIM-2 FRET inh inactive | TEM-1 inh inactive | VIM-2 inh conf 38
O=C(O)c1ccc(/C=N/NC(=O)c2ccc(F)cc2)cc1	none
Clc1cccc(CSc2nnc([C@@H]3CCCN3)o2)c1	none
Cc1cccn2c(=O)c3cc(C(=O)N4CCCC(C)C4)sc3nc12 (centres undefined)	VIM-2 inh 15.0 | IMP-1 inh-2 inactive | VIM-2 FRET inh inactive | TEM-1 inh inactive | VIM-2 inh conf 21.4
Cc1oc2c(C)c3oc(=O)c(CCC(=O)NCCN4CCOCC4)c(C)c3cc2c1C	none
CCOC(=O)/C(C#N)=C/c1ccc(OC)c(OC)c1	none
COc1cccc(Cn2c(=O)sc3ccccc3c2=O)c1	none
N#CCC[C@@H]1CC[C@]2(CCCN(C(=O)c3ccco3)C2)O1	none (no result: VIM-2 inh, PvdQ inh, IMP-1 inh-1)
Cc1ccccc1CS(=O)(=O)Cc1ccc(C(=O)Nc2cccc(Cl)c2F)o1	none (no result: VIM-2 inh, PvdQ inh, IMP-1 inh-1)
COc1ccc(C=O)c2[nH]c3c(Cl)ncnc3c12	VIM-2 inh 15.8 | IMP-1 inh-2 inactive | VIM-2 FRET inh inactive | TEM-1 inh inactive | VIM-2 inh conf 24.2
CCOc1ccc(C(=O)Nc2nnc(SCC(=O)NCC3CCCO3)s2)cc1OCC (centres undefined)	none
O=C(Nc1ccc2ccccc2c1)C1CC2CCC1C2 (centres undefined)	none (no result: VIM-2 inh, PvdQ inh, IMP-1 inh-1)
COc1ccc(-c2csc(NC(=O)c3ccccc3Br)c2C(=O)O)cc1	none
c1ccc(-c2cccc(CNc3nc(-c4ccccn4)nnc3-c3ccccc3)c2)cc1	none (no result: VIM-2 inh, PvdQ inh, IMP-1 inh-1)
c1cncc(Nc2nc(-c3ccncc3)cs2)c1	VIM-2 inh 16.0 | IMP-1 inh-2 inactive | VIM-2 FRET inh inactive | TEM-1 inh inactive | VIM-2 inh conf 38.2
COc1ccc(-n2c(SCC(=O)c3ccc4ccccc4c3)nnc2-c2ccccc2)cc1	none (no result: VIM-2 inh, PvdQ inh, IMP-1 inh-1)
C=C(c1cccc2ccccc12)P(=O)(O)O	VIM-2 inh 35 | IMP-1 inh-2 inactive | VIM-2 FRET inh 62 | TEM-1 inh inactive | VIM-2 inh conf 44
CN1CCc2cc3c(c4c2[C@H]1[C@H](O)c1ccccc1-4)OCO3	VIM-2 inh 16.5 | IMP-1 inh-2 inactive | VIM-2 FRET inh inactive | TEM-1 inh inactive | VIM-2 inh conf 24.5
Cc1c(OCC(=O)NCC(O)c2ccccc2)ccc2c3c(c(=O)oc12)CCC3 (centres undefined)	VIM-2 inh 20.0 | IMP-1 inh-2 inactive | VIM-2 FRET inh inactive | TEM-1 inh inactive | VIM-2 inh conf 28.1
CCCCCCCCN1C(=O)[C@@H](CC(=O)NCc2cccs2)C[C@@]2(C(=O)OC)C1=C[C@H](COCc1ccccc1)O[C@@H]2C	none (no result: VIM-2 inh, PvdQ inh, IMP-1 inh-1)
O=C(CSc1nnc(NC(=O)C2CC2)s1)NCc1ccccc1Cl	VIM-2 inh 29.1 | IMP-1 inh-2 inactive | VIM-2 FRET inh 52.7 | TEM-1 inh inactive | VIM-2 inh conf 34.7
Cc1c(OC(C)C(=O)NCCN2CCOCC2)ccc2c3c(c(=O)oc12)CCC3 (centres undefined)	VIM-2 inh 19 | IMP-1 inh-2 inactive | VIM-2 FRET inh inactive | TEM-1 inh inactive | VIM-2 inh conf 26
Cc1c(OCC(=O)NCCCN2CCCC2=O)ccc2c3c(c(=O)oc12)CCCC3	VIM-2 inh 12.3 | IMP-1 inh-2 inactive | VIM-2 FRET inh inactive | TEM-1 inh inactive | VIM-2 inh conf 20.7
COc1ccc(-c2cc(=O)oc3c(O)c(O)ccc23)cc1	VIM-2 inh 13 | IMP-1 inh-2 inactive | VIM-2 FRET inh inactive | TEM-1 inh inactive | VIM-2 inh conf 18
Cn1c(CC(=O)Nc2ccc(Cl)c(Cl)c2)nnc1SCC(=O)Nc1nccs1	none
O=C(NCCN1CCOCC1)C1CCN(c2ncnc3c2sc2cccc(F)c23)CC1	VIM-2 inh 23 | IMP-1 inh-2 inactive | VIM-2 FRET inh inactive | TEM-1 inh inactive | VIM-2 inh conf 37
COC(=O)c1c(NC(=O)C(=O)NCCCN2CCOCC2)sc2c1CCCC2	VIM-2 inh 12.8 | IMP-1 inh-2 inactive | VIM-2 FRET inh inactive | TEM-1 inh inactive | VIM-2 inh conf 18.9
C[C@H]1[C@@H](OC(=O)Nc2cccc(Cl)c2)CC[C@@]23CCCN2C(=O)CCC[C@@H]13	none (no result: VIM-2 inh, PvdQ inh, IMP-1 inh-1)
CC1CCN(C2=C(NS(=O)(=O)c3ccc(Br)cc3)C(=O)c3ccccc3C2=O)CC1	none
Cc1nc(NCc2cccnc2)c2c3c(sc2n1)CCCC3	VIM-2 inh 15.3 | IMP-1 inh-2 inactive | VIM-2 FRET inh inactive | TEM-1 inh inactive | VIM-2 inh conf 31.0
CCCC(=O)Nc1nnc(SCC(=O)NCc2ccco2)s1	none
COc1cc2c(cc1OC)/C(=C/C(=O)c1ccc(F)cc1)NCC2	VIM-2 inh 14 | IMP-1 inh-2 inactive | VIM-2 FRET inh inactive | TEM-1 inh inactive | VIM-2 inh conf 19
CC1CCCN(C(=O)c2cc3c(=O)n4ccccc4nc3s2)C1 (centres undefined)	none
CCCCNC(=O)O[C@H]1CC[C@@]23CCCN2C(=O)CCC[C@H]3C1	none (no result: VIM-2 inh, PvdQ inh, IMP-1 inh-1)
COc1ccc(-c2cc(-c3nnc(SCC(=O)Nc4ccccc4-c4ccccc4)n3N)[nH]n2)cc1	none (no result: VIM-2 inh, PvdQ inh, IMP-1 inh-1)
Cc1cc(OC(C)C(=O)NCCCn2ccnc2)c2c(C)cc(=O)oc2c1 (centres undefined)	VIM-2 inh 27.8 | IMP-1 inh-2 inactive | VIM-2 FRET inh inactive | TEM-1 inh inactive | VIM-2 inh conf 39.1

Screens from PubChem.
